Reference: ChEMBL document CHEMBL1121382, “Inhibitors of polyamine biosynthesis. 8. Irreversible inhibition of mammalian S-adenosyl-L-methionine decarboxylase by substrate analogues” (J Med Chem, 1980)

Assays:
[1] = molecular target: T1, S-adenosylmethionine decarboxylase proenzyme (Rattus norvegicus) (UniProt P17708); assay: Tested for S-adenosyl-L-methionine decarboxylase activity recovered after 80 min of 0.2 nM compound in incubation media; assay type: functional; details: in the assay text read “0.2 mM” for “0.2 nM”
T1 sequence (whole entry): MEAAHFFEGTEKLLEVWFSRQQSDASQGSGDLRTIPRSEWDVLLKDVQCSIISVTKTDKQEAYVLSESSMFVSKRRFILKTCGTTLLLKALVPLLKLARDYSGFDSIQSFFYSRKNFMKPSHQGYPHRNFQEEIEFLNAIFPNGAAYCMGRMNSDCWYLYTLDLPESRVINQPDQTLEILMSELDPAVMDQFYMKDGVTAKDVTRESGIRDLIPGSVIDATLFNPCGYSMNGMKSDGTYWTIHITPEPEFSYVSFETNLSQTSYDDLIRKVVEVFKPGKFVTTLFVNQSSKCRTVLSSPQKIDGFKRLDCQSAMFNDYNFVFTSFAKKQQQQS
In short: (§1)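 Partially purified rat liver AdoMetDC (ammonium sulfate, then MGBG-Sepharose) preincubated at 37 °C, pH 7.0, with BSA and 0.2 mM inhibitor, no reductant. Aliquots removed at 40 or 80 min, then assayed 30 min at 37 °C in phosphate pH 7.0 with 2.5 mM putrescine, DTT and 0.2 mM [1-14C]AdoMet. Released 14CO2 trapped and counted; activity given as % of buffer-only control at the same time.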

[2] = molecular target: T1, S-adenosylmethionine decarboxylase proenzyme (Rattus norvegicus); assay: Tested for S-adenosyl-L-methionine decarboxylase activity recovered after 40 min of 0.2 nM compound in incubation media; assay type: functional; details: in the assay text read “0.2 mM” for “0.2 nM”; in short: as §1
[3] = molecular target: T2, S-adenosylmethionine decarboxylase proenzyme (Rattus norvegicus, UniProt P17708); assay: Tested for inhibition against S-adenosyl-L-methionine decarboxylase from rat liver
T2 sequence (P17708 whole entry): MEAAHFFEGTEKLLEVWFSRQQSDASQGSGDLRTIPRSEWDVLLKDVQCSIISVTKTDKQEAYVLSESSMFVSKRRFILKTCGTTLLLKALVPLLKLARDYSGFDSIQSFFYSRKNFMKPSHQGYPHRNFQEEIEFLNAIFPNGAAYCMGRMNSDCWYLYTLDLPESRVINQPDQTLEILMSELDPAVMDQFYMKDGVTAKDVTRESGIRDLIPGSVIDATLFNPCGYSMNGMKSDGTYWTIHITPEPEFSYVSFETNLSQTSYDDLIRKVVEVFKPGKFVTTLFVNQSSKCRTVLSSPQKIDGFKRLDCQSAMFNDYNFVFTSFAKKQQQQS
In short: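 Partially purified rat liver enzyme; 0.1 M sodium phosphate pH 7.0, 2.5 mM DTT, 2.5 mM putrescine; S-[1-14C]adenosyl-L-methionine at 2.0 × 10⁻⁶ to 1.60 × 10⁻⁴ M; inhibitor 6.25 × 10⁻⁵, 1.25 × 10⁻⁴, 2.50 × 10⁻⁴ M; 30 min, 37 °C; released 14CO2 trapped in ethanolamine and counted, blank-corrected; apparent Ki from short incubations.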

[4] = molecular target: T1, S-adenosylmethionine decarboxylase proenzyme (Rattus norvegicus); assay: Tested for S-adenosyl-L-methionine decarboxylase activity recovered after 80 min of 0.4 mM compound in incubation media
[5] = molecular target: T1, S-adenosylmethionine decarboxylase proenzyme (Rattus norvegicus); assay: Tested for S-adenosyl-L-methionine decarboxylase activity recovered after 40 min of 0.4 mM compound in incubation media
[6] = molecular target: T1, S-adenosylmethionine decarboxylase proenzyme (Rattus norvegicus); assay: Tested for S-adenosyl-L-methionine decarboxylase activity recovered after 40 min of 0.2 mM + 1 mM NaBH3CN compound in incubation media
[7] = molecular target: T1, S-adenosylmethionine decarboxylase proenzyme (Rattus norvegicus); assay: Tested for S-adenosyl-L-methionine decarboxylase activity recovered after 40 min of 0.2 mM compound in incubation media; assay type: functional
In short: (§2)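 Rat liver enzyme (105000g supernatant from livers of male Sprague-Dawley rats, ammonium sulfate 35–65% cut, methylglyoxal bis(guanylhydrazone)-Sepharose eluate) preincubated at 37 °C, pH 7.0, with 0.3 mg BSA, inhibitor 0, 0.2 or 0.4 mM, ±1.0 mM sodium cyanoborohydride. Aliquots taken at 0, 40, 80 min; activity assayed at 0.2 mM substrate; expressed as % of no-addition control.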

[8] = molecular target: T1, S-adenosylmethionine decarboxylase proenzyme (Rattus norvegicus); assay: Tested for S-adenosyl-L-methionine decarboxylase activity recovered after 40 min of 0.2 mM + 1 mM NaBH3CN compound in incubation media; assay type: functional; in short: as §2
[9] = molecular target: T1, S-adenosylmethionine decarboxylase proenzyme (Rattus norvegicus); assay: Tested for S-adenosyl-L-methionine decarboxylase activity recovered after 40 min of 0.4 mM compound in incubation media; assay type: functional; in short: as §2
[10] = molecular target: T1, S-adenosylmethionine decarboxylase proenzyme (Rattus norvegicus); assay: Tested for S-adenosyl-L-methionine decarboxylase activity recovered after 80 min of 0.4 mM compound in incubation media; assay type: functional; in short: as §2
[11] = molecular target: T1, S-adenosylmethionine decarboxylase proenzyme (Rattus norvegicus); assay: Tested for S-adenosyl-L-methionine decarboxylase activity recovered after 80 min of 0.2 mM compound in incubation media; assay type: functional; in short: as §2
[12] = substrate: C[S+](CC[C@H](N)C(=O)[O-])C[C@H]1O[C@@H](n2cnc3c(N)ncnc32)[C@H](O)[C@@H]1O

Molecule: CN(CCCN)C[C@H]1O[C@@H](n2cnc3c(N)ncnc32)[C@H](O)[C@@H]1O
- Activity [1]: 97%
- Activity [2]: 95%
- Ki [3]: 110 µM
- Activity [4]: 97%
- Activity [5]: 93%
- Activity [6]: 94%

Molecule: C[S+](CCC(C)(N)C(=O)O)C[C@H]1O[C@@H](n2cnc3c(N)ncnc32)[C@H](O)[C@@H]1O (some centres undefined)
- Activity [7]: 89%
- Activity [8]: 50%
- Activity [9]: 77%
- Activity [10]: 62%
- Ki [3]: 180 µM
- Activity [11]: 81%

Molecule: CC(N)CC[S+](C)C[C@H]1O[C@@H](n2cnc3c(N)ncnc32)[C@H](O)[C@@H]1O (some centres undefined)
- Activity [1]: 66%
- Activity [2]: 75%
- Ki [3]: 120 µM
- Activity [4]: 42%
- Activity [5]: 65%
- Activity [6]: 21%

B1: S-adenosylmethionine decarboxylase proenzyme (Rattus norvegicus), P17708 (protein)
chain: MEAAHFFEGTEKLLEVWFSRQQSDASQGSGDLRTIPRSEWDVLLKDVQCSIISVTKTDKQEAYVLSESSMFVSKRRFILKTCGTTLLLKALVPLLKLARDYSGFDSIQSFFYSRKNFMKPSHQGYPHRNFQEEIEFLNAIFPNGAAYCMGRMNSDCWYLYTLDLPESRVINQPDQTLEILMSELDPAVMDQFYMKDGVTAKDVTRESGIRDLIPGSVIDATLFNPCGYSMNGMKSDGTYWTIHITPEPEFSYVSFETNLSQTSYDDLIRKVVEVFKPGKFVTTLFVNQSSKCRTVLSSPQKIDGFKRLDCQSAMFNDYNFVFTSFAKKQQQQS
- Km [12]: 51.4 µM
